Measured values published in ChEMBL document CHEMBL1135644, “Effect of spermine conjugation on the cytotoxicity and cellular transport of acridine” (J Med Chem, 2002).

Legend:
L1210 [1] = test: Cellular uptake of conjugates in L1210 cells (control) at a concentration of 0.5 uM (+/-15% SEM); type: functional, cell-based; details: Mus musculus
How it was run: (§1)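 L1210 cells were seeded at 2 × 10^5 cells/mL with conjugate added at seeding, in medium containing 2 mM aminoguanidine, and cultured 24 h. Washed cells were extracted in 0.2 N HClO4/2 M NaCl for 16 h at 4 °C. Intracellular conjugate was quantified by fluorimetry and expressed as nmol/mg protein. Mean of three determinations (±15%).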

L1210 [2] = test: Cellular uptake of conjugates in L1210 cells (control) at a concentration of 1 uM (+/-15% SEM); type: functional, cell-based; details: Mus musculus; how it was run: as §1
CHO [3] = test: In vitro 50% cell growth inhibition by the compound in CHO cells; type: functional, cell-based; details: Cricetulus griseus
How it was run: (§2)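 CHO or CHO-MG cells were trypsinized and plated singly at 2 × 10^3 cells/mL in RPMI 1640/10% FCS with 2 mM aminoguanidine (proline for CHO-MG). Conjugates were added after overnight incubation, with 48 h exposure. Growth was read by MTT formazan absorbance at 540 nm relative to untreated controls. The value is the concentration giving 25% or 50% growth inhibition.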

L1210 [4] = test: In vitro 25% cell growth inhibition by the compound in L1210 cells with 5 mM DFMO addition; type: functional; details: Mus musculus
How it was run: (§3)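 L1210 cells were seeded at 5 × 10^4 cells/mL, and conjugate plus 5 mM DFMO were added at seeding with 2 mM aminoguanidine present. After 48 h, growth was read by MTT at 540 nm relative to DFMO-only controls.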

L1210 [5] = test: Inhibition of [14C]SPD uptake by the compound in 5 min initial rate transport assay in L1210 cells; type: functional, cell-based, Mus musculus
[6] = Ratio of cellular uptake in CHO cells to that of CHO-MG cells.; type: functional
L1210 [7] = test: In vitro 50% cell growth inhibition by the compound in L1210 cells with 5 mM DFMO addition; type: functional, cell-based; details: Mus musculus; how it was run: as §3
Nucleic Acid = test: Drug concentration required to produce 50% inhibition of fluorescence bound ethidium to CT-DNA (1.26:1) (+/-SEM 5%); type: functional; details: Bos taurus
How it was run: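 Ethidium displacement: 1 μM CT-DNA with 1.26 μM ethidium bromide; conjugate stock added serially. Fluorescence was read at excitation 546 nm and emission 595 nm. The value is the conjugate concentration cutting DNA-bound ethidium fluorescence by 50%. Mean of three determinations (±5%).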

L1210 [8] = test: Cellular uptake of conjugates in L1210 cells (control) at a concentration of 2 uM (+/-15% SEM); type: functional, cell-based; details: Mus musculus; how it was run: as §1
L1210 [9] = test: Cellular uptake of conjugates in L1210 cells in presence of 500 uM SPD at a concentration of 1 uM (+/-15% SEM); type: functional, cell-based; details: Mus musculus
How it was run: (§4)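 Same as the L1210 uptake assay: seeded at 2 × 10^5 cells/mL, conjugate plus 500 μM spermidine added together at seeding, 24 h exposure. Extraction in HClO4/NaCl, fluorimetric quantitation, normalized to protein. Mean of three determinations (±15%).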

L1210 [10] = test: In vitro 25% cell growth inhibition by the compound in L1210 cells; type: functional; details: Mus musculus
How it was run: (§5)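 L1210 cells were seeded at 5 × 10^4 cells/mL with conjugate added at seeding, in medium with 2 mM aminoguanidine, for 48 h exposure. Growth was measured by MTT absorbance at 540 nm relative to untreated controls.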

L1210 [11] = test: Cellular uptake of conjugates in L1210 cells in presence of 500 uM SPD at a concentration of 0.5 uM (+/-15% SEM); type: functional, cell-based; details: Mus musculus; how it was run: as §4
CHO-MG [12] = test: Cellular uptake of conjugates in CHO-MG cells at a concentration of 0.5 uM (+/-15% SEM); type: functional, cell-based; details: Cricetulus griseus
How it was run: (§6)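 Conjugates added 24 h after seeding (1 × 10^5 cells/mL, RPMI 1640 with 10% FCS and 2 mM aminoguanidine; proline added for CHO-MG) and left for 24 h. Cells were washed in 0.14 M NaCl, sonicated in 0.2 N HClO4/2 M NaCl and held 16 h at 4 °C. Conjugate in the supernatant was measured by fluorimetry against standards and expressed per mg protein (Folin). Mean of three determinations (±15%).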

L1210 [13] = test: In vitro 50% cell growth inhibition by the compound in L1210 cells; type: functional, cell-based; details: Mus musculus; how it was run: as §5
CHO [14] = test: Cellular uptake of conjugates in CHO cells at a concentration of 0.5 uM (+/-15% SEM); type: functional, cell-based; details: Cricetulus griseus; how it was run: as §6
CHO-MG [15] = test: In vitro 50% cell growth inhibition by the compound in CHO-MG cells; type: functional, cell-based; details: Cricetulus griseus; how it was run: as §2
L1210 [16] = test: Cellular uptake of conjugates in L1210 cells pretreated with 5 mM DFMO at a concentration of 2 uM (+/-15% SEM); type: functional, cell-based; details: Mus musculus
How it was run: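 L1210 cells were seeded at 10^5 cells/mL in medium with 5 mM DFMO, and conjugates were added 24 h later. Cells were harvested after a further 24 h, extracted in 0.2 N HClO4/2 M NaCl and assayed by fluorimetry, expressed per mg protein. Mean of three determinations (±15%).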

IC50 (L1210 [7]) [nM] | IC50 (L1210 [13]) [nM] | Structure (SMILES) | Uptake (nM (mg of protein)-1) (L1210 [1]) | Uptake (nM (mg of protein)-1) (L1210 [2]) | IC50 (CHO [3]) [nM] | IC25 (L1210 [4]) [nM] | Ki (L1210 [5]) [nM] | Ratio [6] | Concentration for 50% ethidium displacement from DNA (C50) (Nucleic Acid) [nM] | Uptake (nM (mg of protein)-1) (L1210 [8]) | Uptake (nM (mg of protein)-1) (L1210 [9]) | IC25 (L1210 [10]) [nM] | Uptake (nM (mg of protein)-1) (L1210 [11]) | Uptake (nM (mg of protein)-1) (CHO-MG [12]) | Uptake (nM (mg of protein)-1) (CHO [14]) | IC50 (CHO-MG [15]) [nM] | Uptake (nM (mg of protein)-1) (L1210 [16])
600 | 2300 | Cl.NCCCNCCCCNCCCNCCCCN=c1c2ccccc2[nH]c2ccccc12 | 0.193 | 0.362 | 2300 | 160 | 83 | 3.1 | 110 | 0.491 | 0.28 | 1100 | 0.094 | 0.026 | 0.081 | 7200 | 
700 | 1400 | Cl.NCCCNCCCCNCCCNCCCCCNc1c2ccccc2nc2ccccc12 |  |  | 1000 | 200 | 135 | 3.4 | 110 | 0.51 |  | 400 |  | 0.061 | 0.21 | 4000 | 1.06
